Data from ChEMBL document CHEMBL1944580, “Synthesis of novel sulfonamide-1,2,4-triazoles, 1,3,4-thiadiazoles and 1,3,4-oxadiazoles, as potential antibacterial and antifungal agents. Biological evaluation and conformational analysis studies” (2012).
Converted amounts (≈) assume the structure as drawn.

Experiments:
Staphylococcus aureus [1] = test: Antibacterial activity against Staphylococcus aureus ATCC 6538 after 24 hrs by micro dilution method; assay type: functional; conditions: ATCC 6538, 24 h
Procedure, shortened: (§1)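 Microdilution MIC in 96-well plates. Bacterial suspensions adjusted in sterile saline to 1.0 × 10^5 CFU/ml, giving 1.0 × 10^4 cfu per well in LB broth. Compounds tested at up to 1 mg/ml. Plates incubated 24 h. MIC taken as the lowest concentration with no visible growth under a binocular microscope. OD at 655 nm was also read against a blank and the positive control. Streptomycin and ampicillin were the positive controls.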

Bacillus cereus [2] = test: Antibacterial activity against Bacillus cereus clinical isolate after 24 hrs by micro dilution method; assay type: functional; procedure, shortened: as §1
Micrococcus flavus [3] = test: Antibacterial activity against Micrococcus flavus ATCC 10240 after 24 hrs by micro dilution method; assay type: functional; conditions: ATCC 10240, 24 h; procedure, shortened: as §1
Listeria monocytogenes [4] = test: Antibacterial activity against Listeria monocytogenes NCTC 7973 after 24 hrs by micro dilution method; assay type: functional; conditions: NCTC 7973, 24 h; procedure, shortened: as §1
Pseudomonas aeruginosa [5] = test: Antibacterial activity against Pseudomonas aeruginosa ATCC 27853 after 24 hrs by micro dilution method; assay type: functional; conditions: ATCC 27853, 24 h; procedure, shortened: as §1
Enterobacter cloacae [6] = test: Antibacterial activity against Enterobacter cloacae human isolate after 24 hrs by micro dilution method; assay type: functional; procedure, shortened: as §1
Salmonella typhimurium [7] = test: Antibacterial activity against Salmonella Typhimurium ATCC 13311 after 24 hrs by micro dilution method; assay type: functional, Salmonella enterica subsp. enterica serovar Typhimurium; conditions: Salmonella enterica, ATCC 13311, 24 h; procedure, shortened: as §1
Escherichia coli [8] = test: Antibacterial activity against Escherichia coli ATCC 35210 after 24 hrs by micro dilution method; assay type: functional; conditions: ATCC 35210, 24 h; procedure, shortened: as §1
Staphylococcus aureus [9] = test: Antibacterial activity against Staphylococcus aureus ATCC 6538 treated for 24 hrs followed by sub-cultivated for 72 hrs by micro dilution method; assay type: functional
Procedure, shortened: (§2)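 2 µl from each well was serially subcultured into 100 µl fresh broth per well and incubated a further 72 h. MBC is the lowest concentration with no visible growth, taken as 99.5% killing of the original inoculum. Streptomycin and ampicillin were the positive controls.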

Bacillus cereus [10] = test: Antibacterial activity against Bacillus cereus clinical isolate treated for 24 hrs followed by sub-cultivated for 72 hrs by micro dilution method; assay type: functional; procedure, shortened: as §2
Micrococcus flavus [11] = test: Antibacterial activity against Micrococcus flavus ATCC 10240 treated for 24 hrs followed by sub-cultivated for 72 hrs by micro dilution method; assay type: functional; procedure, shortened: as §2
Listeria monocytogenes [12] = test: Antibacterial activity against Listeria monocytogenes NCTC 7973 treated for 24 hrs followed by sub-cultivated for 72 hrs by micro dilution method; assay type: functional; procedure, shortened: as §2
Pseudomonas aeruginosa [13] = test: Antibacterial activity against Pseudomonas aeruginosa ATCC 27853 treated for 24 hrs followed by sub-cultivated for 72 hrs by micro dilution method; assay type: functional; procedure, shortened: as §2
Enterobacter cloacae [14] = test: Antibacterial activity against Enterobacter cloacae human isolate treated for 24 hrs followed by sub-cultivated for 72 hrs by micro dilution method; assay type: functional; procedure, shortened: as §2
Salmonella typhimurium [15] = test: Antibacterial activity against Salmonella Typhimurium ATCC 13311 treated for 24 hrs followed by sub-cultivated for 72 hrs by micro dilution method; assay type: functional, Salmonella enterica subsp. enterica serovar Typhimurium; conditions: Salmonella enterica; procedure, shortened: as §2
Escherichia coli [16] = test: Antibacterial activity against Escherichia coli ATCC 35210 treated for 24 hrs followed by sub-cultivated for 72 hrs by micro dilution method; assay type: functional; procedure, shortened: as §2
Talaromyces funiculosus [17] = test: Antifungal activity against Penicillium funiculosum ATCC 36839 after 72 hrs by serial dilution method; assay type: functional; conditions: ATCC 36839, 72 h
Procedure, shortened: (§3)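 Modified microdilution MIC. Spores were washed from malt agar cultures with sterile 0.85% saline containing 0.1% Tween 80 and adjusted to about 1.0 × 10^5 per 100 µl well in malt broth. Compounds were dissolved in DMSO (1 mg/ml). Plates incubated 72 h at 28 °C. MIC is the lowest concentration with no visible growth under a binocular microscope. Bifonazole and ketoconazole were the references.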

Penicillium ochrochloron [18] = test: Antifungal activity against Penicillium ochrochloron ATCC 9112 after 72 hrs by serial dilution method; assay type: functional; conditions: ATCC 9112, 72 h; procedure, shortened: as §3
Trichoderma viride [19] = test: Antifungal activity against Trichoderma viride IAM 5061 after 72 hrs by serial dilution method; assay type: functional; conditions: IAM 5061, 72 h; procedure, shortened: as §3
Aspergillus fumigatus [20] = test: Antifungal activity against Aspergillus fumigatus human isolate after 72 hrs by serial dilution method; assay type: functional; procedure, shortened: as §3
Aspergillus niger [21] = test: Antifungal activity against Aspergillus niger ATCC 6275 after 72 hrs by serial dilution method; assay type: functional; conditions: ATCC 6275, 72 h; procedure, shortened: as §3
Aspergillus flavus [22] = test: Antifungal activity against Aspergillus flavus ATCC 9643 after 72 hrs by serial dilution method; assay type: functional; conditions: ATCC 9643, 72 h; procedure, shortened: as §3
Aspergillus versicolor [23] = test: Antifungal activity against Aspergillus versicolor ATCC 11730 after 72 hrs by serial dilution method; assay type: functional; conditions: ATCC 11730, 72 h; procedure, shortened: as §3
Fulvia fulva [24] = test: Antifungal activity against Fulvia fulva after 72 hrs by serial dilution method; assay type: functional; procedure, shortened: as §3
Talaromyces funiculosus [25] = test: Antifungal activity against Penicillium funiculosum ATCC 36839 treated for 72 hrs followed by sub-cultivated for 5 days by serial dilution method; assay type: functional
Procedure, shortened: (§4)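 MFC obtained after the 72 h, 28 °C malt-broth microdilution (spore inoculum about 1.0 × 10^5 per well, compounds from 1 mg/ml DMSO). 2 µl was serially subcultured into 100 µl broth per well and incubated a further 5 days at 28 °C. MFC is the lowest concentration with no visible growth, taken as 99.5% killing of the original inoculum.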

Penicillium ochrochloron [26] = test: Antifungal activity against Penicillium ochrochloron ATCC 9112 treated for 72 hrs followed by sub-cultivated for 5 days by serial dilution method; assay type: functional; procedure, shortened: as §4
Trichoderma viride [27] = test: Antifungal activity against Trichoderma viride IAM 5061 treated for 72 hrs followed by sub-cultivated for 5 days by serial dilution method; assay type: functional; procedure, shortened: as §4
Aspergillus fumigatus [28] = test: Antifungal activity against Aspergillus fumigatus human isolate treated for 72 hrs followed by sub-cultivated for 5 days by serial dilution method; assay type: functional; procedure, shortened: as §4
Aspergillus niger [29] = test: Antifungal activity against Aspergillus niger ATCC 6275 treated for 72 hrs followed by sub-cultivated for 5 days by serial dilution method; assay type: functional; procedure, shortened: as §4
Aspergillus flavus [30] = test: Antifungal activity against Aspergillus flavus ATCC 9643 treated for 72 hrs followed by sub-cultivated for 5 days by serial dilution method; assay type: functional; procedure, shortened: as §4
Aspergillus versicolor [31] = test: Antifungal activity against Aspergillus versicolor ATCC 11730 treated for 72 hrs followed by sub-cultivated for 5 days by serial dilution method; assay type: functional; procedure, shortened: as §4
Fulvia fulva [32] = test: Antifungal activity against Fulvia fulva treated for 72 hrs followed by sub-cultivated for 5 days by serial dilution method; assay type: functional; procedure, shortened: as §4

MIC (Staphylococcus aureus [1])	MIC (Bacillus cereus [2])	MIC (Micrococcus flavus [3])	MIC (Listeria monocytogenes [4])	MIC (Pseudomonas aeruginosa [5])	MIC (Enterobacter cloacae [6])	MIC (Salmonella typhimurium [7])	MIC (Escherichia coli [8])	MIC (Talaromyces funiculosus [17])	MIC (Penicillium ochrochloron [18])	MIC (Trichoderma viride [19])	MIC (Aspergillus fumigatus [20])	SMILES	MBC (Staphylococcus aureus [9])	MBC (Bacillus cereus [10])	MBC (Micrococcus flavus [11])	MBC (Listeria monocytogenes [12])	MBC (Pseudomonas aeruginosa [13])	MBC (Enterobacter cloacae [14])	MBC (Salmonella typhimurium [15])	MBC (Escherichia coli [16])	also measured
250 µM (≈ 99.6 µg/mL)	250 µM (≈ 99.6 µg/mL)	250 µM (≈ 99.6 µg/mL)	250 µM (≈ 99.6 µg/mL)	130 µM (≈ 51.8 µg/mL)	630 µM (≈ 251 µg/mL)	130 µM (≈ 51.8 µg/mL)	630 µM (≈ 251 µg/mL)	250 µM (≈ 99.6 µg/mL)	250 µM (≈ 99.6 µg/mL)	130 µM (≈ 51.8 µg/mL)	130 µM (≈ 51.8 µg/mL)	CCCCNc1nnc(Cc2cc(OC)c(OC)cc2S(=O)(=O)N(C)C)o1	380 µM (≈ 151 µg/mL)	250 µM (≈ 99.6 µg/mL)	500 µM (≈ 199 µg/mL)	750 µM (≈ 299 µg/mL)	250 µM (≈ 99.6 µg/mL)	750 µM (≈ 299 µg/mL)	250 µM (≈ 99.6 µg/mL)	630 µM (≈ 251 µg/mL)	MIC (Aspergillus niger [21]): 250 µM (≈ 99.6 µg/mL); MIC (Aspergillus flavus [22]): 250 µM (≈ 99.6 µg/mL); MIC (Aspergillus versicolor [23]): 250 µM (≈ 99.6 µg/mL); MIC (Fulvia fulva [24]): 130 µM (≈ 51.8 µg/mL); MFC (Talaromyces funiculosus [25]): 500 µM (≈ 199 µg/mL); MFC (Penicillium ochrochloron [26]): 750 µM (≈ 299 µg/mL); MFC (Trichoderma viride [27]): 130 µM (≈ 51.8 µg/mL); MFC (Aspergillus fumigatus [28]): 250 µM (≈ 99.6 µg/mL); MFC (Aspergillus niger [29]): 750 µM (≈ 299 µg/mL); MFC (Aspergillus flavus [30]): 750 µM (≈ 299 µg/mL); MFC (Aspergillus versicolor [31]): 750 µM (≈ 299 µg/mL); MFC (Fulvia fulva [32]): 250 µM (≈ 99.6 µg/mL)
250 µM (≈ 99.6 µg/mL)	390 µM (≈ 155 µg/mL)	250 µM (≈ 99.6 µg/mL)	250 µM (≈ 99.6 µg/mL)	390 µM (≈ 155 µg/mL)	630 µM (≈ 251 µg/mL)	130 µM (≈ 51.8 µg/mL)	390 µM (≈ 155 µg/mL)	130 µM (≈ 51.8 µg/mL)	130 µM (≈ 51.8 µg/mL)	60 µM (≈ 23.9 µg/mL)	130 µM (≈ 51.8 µg/mL)	COc1cc(Cc2nnc(NC(C)(C)C)o2)c(S(=O)(=O)N(C)C)cc1OC	500 µM (≈ 199 µg/mL)	390 µM (≈ 155 µg/mL)	500 µM (≈ 199 µg/mL)	390 µM (≈ 155 µg/mL)	390 µM (≈ 155 µg/mL)	630 µM (≈ 251 µg/mL)	250 µM (≈ 99.6 µg/mL)	390 µM (≈ 155 µg/mL)	MIC (Aspergillus niger [21]): 250 µM (≈ 99.6 µg/mL); MIC (Aspergillus flavus [22]): 130 µM (≈ 51.8 µg/mL); MIC (Aspergillus versicolor [23]): 130 µM (≈ 51.8 µg/mL); MIC (Fulvia fulva [24]): 250 µM (≈ 99.6 µg/mL); MFC (Talaromyces funiculosus [25]): 250 µM (≈ 99.6 µg/mL); MFC (Penicillium ochrochloron [26]): 380 µM (≈ 151 µg/mL); MFC (Trichoderma viride [27]): 130 µM (≈ 51.8 µg/mL); MFC (Aspergillus fumigatus [28]): 250 µM (≈ 99.6 µg/mL); MFC (Aspergillus niger [29]): 380 µM (≈ 151 µg/mL); MFC (Aspergillus flavus [30]): 250 µM (≈ 99.6 µg/mL); MFC (Aspergillus versicolor [31]): 380 µM (≈ 151 µg/mL); MFC (Fulvia fulva [32]): 250 µM (≈ 99.6 µg/mL)
